The source made the active and inactive calls. No cut-off for these calls is given here.
How the values were obtained:
[1] = molecular target: T1, Histone-lysine N-methyltransferase SETD7 (Homo sapiens, UniProt Q8WTS6); assay: Competitive inhibition of SET7 (unknown origin) after 60 mins by AlphaLISA method in presence of SAM
T1 sequence (Q8WTS6 whole entry): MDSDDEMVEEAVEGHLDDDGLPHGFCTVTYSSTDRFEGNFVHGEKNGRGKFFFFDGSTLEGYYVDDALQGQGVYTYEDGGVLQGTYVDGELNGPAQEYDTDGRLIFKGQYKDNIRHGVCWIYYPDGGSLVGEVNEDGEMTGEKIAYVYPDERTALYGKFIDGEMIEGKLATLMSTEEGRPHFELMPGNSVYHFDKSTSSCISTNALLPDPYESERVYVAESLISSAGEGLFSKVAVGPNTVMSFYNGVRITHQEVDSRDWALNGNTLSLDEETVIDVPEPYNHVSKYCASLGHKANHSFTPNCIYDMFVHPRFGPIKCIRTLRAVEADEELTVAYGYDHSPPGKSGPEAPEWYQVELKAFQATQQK

[2] = molecular target: T2, Histone-lysine N-methyltransferase EHMT2 (Homo sapiens) (UniProt Q96KQ7); assay: Inhibition of G9a (unknown origin) at 100 uM preincubated for 15 mins followed by substrate addition measured after 60 mins by AlphaLISA method relative to control
T2 sequence (whole entry): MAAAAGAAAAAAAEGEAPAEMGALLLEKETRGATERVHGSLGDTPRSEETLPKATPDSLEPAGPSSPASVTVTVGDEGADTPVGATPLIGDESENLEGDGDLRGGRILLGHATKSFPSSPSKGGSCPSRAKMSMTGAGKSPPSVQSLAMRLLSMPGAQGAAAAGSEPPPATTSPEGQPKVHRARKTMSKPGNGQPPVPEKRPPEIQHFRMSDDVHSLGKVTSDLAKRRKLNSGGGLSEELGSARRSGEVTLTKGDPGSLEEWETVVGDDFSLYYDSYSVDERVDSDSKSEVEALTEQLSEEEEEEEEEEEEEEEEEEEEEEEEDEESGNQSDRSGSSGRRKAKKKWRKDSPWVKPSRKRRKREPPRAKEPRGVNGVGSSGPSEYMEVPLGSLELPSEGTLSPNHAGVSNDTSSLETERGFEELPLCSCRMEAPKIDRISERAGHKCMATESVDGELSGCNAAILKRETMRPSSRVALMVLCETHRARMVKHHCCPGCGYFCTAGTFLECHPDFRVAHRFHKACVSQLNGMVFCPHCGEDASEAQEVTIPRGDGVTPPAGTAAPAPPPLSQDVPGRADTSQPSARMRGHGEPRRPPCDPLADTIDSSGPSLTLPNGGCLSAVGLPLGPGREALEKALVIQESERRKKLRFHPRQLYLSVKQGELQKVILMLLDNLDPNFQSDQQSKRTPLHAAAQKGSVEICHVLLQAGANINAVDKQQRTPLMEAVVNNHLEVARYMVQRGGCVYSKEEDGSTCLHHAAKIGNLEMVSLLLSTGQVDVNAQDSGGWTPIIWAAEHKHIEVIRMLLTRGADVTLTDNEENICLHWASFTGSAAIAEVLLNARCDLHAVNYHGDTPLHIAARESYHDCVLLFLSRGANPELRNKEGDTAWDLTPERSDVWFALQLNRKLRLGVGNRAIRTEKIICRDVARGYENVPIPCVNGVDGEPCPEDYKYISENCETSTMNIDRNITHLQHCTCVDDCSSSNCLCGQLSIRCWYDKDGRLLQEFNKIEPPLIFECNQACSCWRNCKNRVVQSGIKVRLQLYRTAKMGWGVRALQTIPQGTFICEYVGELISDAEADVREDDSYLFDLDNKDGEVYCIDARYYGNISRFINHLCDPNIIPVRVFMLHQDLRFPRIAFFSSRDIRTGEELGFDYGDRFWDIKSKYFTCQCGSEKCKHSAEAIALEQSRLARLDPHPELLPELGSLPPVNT
Summary of the method: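 AlphaLISA in modified Tris buffer: compounds (DMSO) with enzyme 15 min at room temperature, then substrate mix added for 60 min at room temperature. Acceptor and donor bead mix added for 60 min in subdued light, then Alpha signal read.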

[3] = molecular target: Histone-lysine N-methyltransferase, H3 lysine-36 specific (Homo sapiens) (UniProt Q96L73); assay: Inhibition of NSD1 (unknown origin) at 100 uM preincubated for 15 mins followed by substrate/[3H]-SAM addition measured after 4 hrs by liquid scintillation counting analysis relative to control
Histone-lysine N-methyltransferase, H3 lysine-36 specific (Homo sapiens), sequence (Q96L73 whole entry): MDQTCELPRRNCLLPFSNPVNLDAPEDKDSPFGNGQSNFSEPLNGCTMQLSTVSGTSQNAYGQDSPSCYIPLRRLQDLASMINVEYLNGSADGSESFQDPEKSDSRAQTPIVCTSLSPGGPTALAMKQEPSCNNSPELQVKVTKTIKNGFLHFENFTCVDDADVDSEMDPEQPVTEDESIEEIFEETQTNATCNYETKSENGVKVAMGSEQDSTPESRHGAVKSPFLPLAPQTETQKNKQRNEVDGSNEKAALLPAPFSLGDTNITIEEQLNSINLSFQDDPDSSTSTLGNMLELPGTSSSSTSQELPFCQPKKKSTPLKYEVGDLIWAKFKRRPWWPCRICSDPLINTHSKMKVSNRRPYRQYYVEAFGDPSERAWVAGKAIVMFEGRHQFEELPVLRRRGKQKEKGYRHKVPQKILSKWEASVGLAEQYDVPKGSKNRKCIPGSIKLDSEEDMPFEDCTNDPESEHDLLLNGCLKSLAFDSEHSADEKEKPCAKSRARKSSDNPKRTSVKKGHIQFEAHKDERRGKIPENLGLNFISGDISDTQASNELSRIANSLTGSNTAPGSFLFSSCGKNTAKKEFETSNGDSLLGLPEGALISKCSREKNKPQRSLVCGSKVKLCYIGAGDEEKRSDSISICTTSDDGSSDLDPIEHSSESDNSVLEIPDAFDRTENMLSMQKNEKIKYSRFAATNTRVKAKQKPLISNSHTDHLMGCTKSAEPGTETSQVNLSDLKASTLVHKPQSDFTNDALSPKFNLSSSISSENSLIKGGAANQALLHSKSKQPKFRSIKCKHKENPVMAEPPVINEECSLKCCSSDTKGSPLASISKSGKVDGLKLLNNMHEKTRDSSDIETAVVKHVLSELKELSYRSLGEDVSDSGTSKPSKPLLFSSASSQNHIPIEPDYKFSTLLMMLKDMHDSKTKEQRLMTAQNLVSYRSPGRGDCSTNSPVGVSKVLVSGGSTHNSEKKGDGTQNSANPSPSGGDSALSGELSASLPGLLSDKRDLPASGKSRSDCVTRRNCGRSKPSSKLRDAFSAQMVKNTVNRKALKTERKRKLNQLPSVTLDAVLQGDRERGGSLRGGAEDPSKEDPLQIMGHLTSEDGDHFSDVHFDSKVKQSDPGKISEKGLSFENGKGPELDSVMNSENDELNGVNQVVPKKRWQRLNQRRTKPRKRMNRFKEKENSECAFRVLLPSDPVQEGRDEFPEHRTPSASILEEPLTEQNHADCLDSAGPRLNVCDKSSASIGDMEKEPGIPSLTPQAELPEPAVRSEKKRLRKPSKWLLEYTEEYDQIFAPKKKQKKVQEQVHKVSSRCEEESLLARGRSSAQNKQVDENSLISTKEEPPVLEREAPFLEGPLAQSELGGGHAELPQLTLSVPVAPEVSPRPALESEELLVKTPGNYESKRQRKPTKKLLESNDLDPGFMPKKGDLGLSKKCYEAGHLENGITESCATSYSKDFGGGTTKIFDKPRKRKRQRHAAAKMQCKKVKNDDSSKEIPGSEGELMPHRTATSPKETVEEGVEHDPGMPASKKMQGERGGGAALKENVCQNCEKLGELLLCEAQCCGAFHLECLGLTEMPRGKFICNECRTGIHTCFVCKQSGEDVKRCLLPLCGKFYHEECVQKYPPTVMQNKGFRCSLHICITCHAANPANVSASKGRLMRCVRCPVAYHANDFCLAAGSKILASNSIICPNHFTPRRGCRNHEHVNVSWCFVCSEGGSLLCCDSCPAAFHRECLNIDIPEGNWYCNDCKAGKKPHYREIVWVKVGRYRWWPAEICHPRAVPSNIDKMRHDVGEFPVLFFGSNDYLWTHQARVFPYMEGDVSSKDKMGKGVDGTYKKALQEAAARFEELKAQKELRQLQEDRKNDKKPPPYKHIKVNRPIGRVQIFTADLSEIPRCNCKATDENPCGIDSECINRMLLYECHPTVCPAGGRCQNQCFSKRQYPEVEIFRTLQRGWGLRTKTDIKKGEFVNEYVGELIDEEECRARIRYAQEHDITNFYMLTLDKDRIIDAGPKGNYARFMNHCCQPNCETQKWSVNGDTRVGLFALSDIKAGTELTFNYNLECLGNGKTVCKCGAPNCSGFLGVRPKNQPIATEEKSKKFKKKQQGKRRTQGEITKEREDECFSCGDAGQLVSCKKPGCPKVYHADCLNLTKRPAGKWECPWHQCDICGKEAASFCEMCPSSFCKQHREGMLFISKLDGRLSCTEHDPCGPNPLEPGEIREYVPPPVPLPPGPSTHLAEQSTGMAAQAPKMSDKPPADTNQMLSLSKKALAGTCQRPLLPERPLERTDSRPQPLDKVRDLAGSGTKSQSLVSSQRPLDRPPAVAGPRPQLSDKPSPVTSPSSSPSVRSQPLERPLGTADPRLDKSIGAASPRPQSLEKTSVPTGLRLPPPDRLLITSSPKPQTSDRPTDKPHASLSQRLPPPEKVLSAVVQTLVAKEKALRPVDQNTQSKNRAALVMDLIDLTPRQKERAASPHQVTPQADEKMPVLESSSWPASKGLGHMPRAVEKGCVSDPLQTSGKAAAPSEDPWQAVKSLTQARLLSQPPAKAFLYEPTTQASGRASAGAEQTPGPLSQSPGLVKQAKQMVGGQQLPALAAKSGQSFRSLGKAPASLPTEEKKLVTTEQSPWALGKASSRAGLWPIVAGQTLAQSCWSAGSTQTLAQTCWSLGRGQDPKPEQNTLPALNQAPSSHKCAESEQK
Summary of the method: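 Enzyme in modified Tris buffer, 15 min at room temperature, then substrate and [3H]-SAM added. After 4 h, cold SAM stop, transfer to PEI-pretreated GF/B filter plate, water washes under vacuum, then scintillation counting.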

[4] = molecular target: T3, N-lysine methyltransferase KMT5A (Homo sapiens) (UniProt Q9NQR1); assay: Inhibition of SETD8 (unknown origin) at 100 uM preincubated for 15 mins measured after 120 mins by microbeta counting analysis in presence of [3H]-SAM relative to control
T3 sequence (whole entry): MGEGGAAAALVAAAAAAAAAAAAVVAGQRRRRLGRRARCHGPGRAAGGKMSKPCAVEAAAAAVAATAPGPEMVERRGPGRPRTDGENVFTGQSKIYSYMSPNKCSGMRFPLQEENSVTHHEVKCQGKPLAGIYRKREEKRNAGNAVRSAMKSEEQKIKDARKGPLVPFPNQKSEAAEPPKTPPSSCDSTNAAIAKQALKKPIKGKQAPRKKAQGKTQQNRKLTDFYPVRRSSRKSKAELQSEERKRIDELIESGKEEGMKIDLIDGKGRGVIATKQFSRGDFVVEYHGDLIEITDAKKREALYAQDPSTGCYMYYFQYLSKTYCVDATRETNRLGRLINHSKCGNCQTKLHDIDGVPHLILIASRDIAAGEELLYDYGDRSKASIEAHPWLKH
Summary of the method: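 Compounds added in DMSO and enzyme held 15 min at room temperature in modified Tris buffer. Reaction started with peptide plus [3H]-SAM and stopped with cold SAM after 120 min. Transferred to streptavidin FlashPlate for at least 60 min, washed with water/0.1% Tween-20, then counted.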

[5] = molecular target: Histone-lysine N-methyltransferase EZH2 (Homo sapiens) (UniProt Q15910); assay: Inhibition of EZH2 (unknown origin) using H3K27me peptide as substrate at 100 uM preincubated for 15 mins followed by substrate/[3H]SAM addition by liquid scintillation counting analysis relative to control
Histone-lysine N-methyltransferase EZH2 (Homo sapiens), sequence (Q15910 whole entry, looked up): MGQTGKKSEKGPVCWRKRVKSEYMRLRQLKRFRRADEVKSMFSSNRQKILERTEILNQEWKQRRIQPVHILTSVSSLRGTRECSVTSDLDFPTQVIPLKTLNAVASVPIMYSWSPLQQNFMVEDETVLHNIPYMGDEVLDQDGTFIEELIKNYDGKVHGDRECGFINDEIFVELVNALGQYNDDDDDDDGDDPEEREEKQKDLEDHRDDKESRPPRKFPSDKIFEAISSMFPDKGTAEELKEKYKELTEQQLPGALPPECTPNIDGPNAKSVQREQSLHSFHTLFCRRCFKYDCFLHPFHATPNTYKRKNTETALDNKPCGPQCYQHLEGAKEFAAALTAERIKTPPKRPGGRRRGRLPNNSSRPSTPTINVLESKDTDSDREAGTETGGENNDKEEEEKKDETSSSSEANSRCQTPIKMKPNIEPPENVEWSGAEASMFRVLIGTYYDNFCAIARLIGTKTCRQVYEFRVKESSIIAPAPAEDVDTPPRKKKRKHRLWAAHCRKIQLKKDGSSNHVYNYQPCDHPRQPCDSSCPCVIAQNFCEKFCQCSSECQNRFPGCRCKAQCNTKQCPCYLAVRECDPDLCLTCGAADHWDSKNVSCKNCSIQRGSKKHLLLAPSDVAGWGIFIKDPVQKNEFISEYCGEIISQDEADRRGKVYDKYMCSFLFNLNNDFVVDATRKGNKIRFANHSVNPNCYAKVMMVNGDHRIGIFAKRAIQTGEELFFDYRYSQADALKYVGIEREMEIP
Summary of the method: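 Enzyme in modified Tris buffer, 15 min at room temperature, then H3K27me peptide plus [3H]-SAM added to start. Stopped with cold SAM (final 0.5 mM), transferred to FlashPlate for at least 1 h at room temperature, washed with water/0.1% Tween-20, then scintillation counting.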

[6] = molecular target: DNA (cytosine-5)-methyltransferase 1 (Homo sapiens) (UniProt P26358); assay: Inhibition of DNMT1 (unknown origin) using poly(dI-DC) as substrate at 100 uM preincubated for 15 mins followed by substrate and [3H]SAM addition measured after 120 mins by microbeta counting analysis relative to control
DNA (cytosine-5)-methyltransferase 1 (Homo sapiens), sequence (P26358 whole entry): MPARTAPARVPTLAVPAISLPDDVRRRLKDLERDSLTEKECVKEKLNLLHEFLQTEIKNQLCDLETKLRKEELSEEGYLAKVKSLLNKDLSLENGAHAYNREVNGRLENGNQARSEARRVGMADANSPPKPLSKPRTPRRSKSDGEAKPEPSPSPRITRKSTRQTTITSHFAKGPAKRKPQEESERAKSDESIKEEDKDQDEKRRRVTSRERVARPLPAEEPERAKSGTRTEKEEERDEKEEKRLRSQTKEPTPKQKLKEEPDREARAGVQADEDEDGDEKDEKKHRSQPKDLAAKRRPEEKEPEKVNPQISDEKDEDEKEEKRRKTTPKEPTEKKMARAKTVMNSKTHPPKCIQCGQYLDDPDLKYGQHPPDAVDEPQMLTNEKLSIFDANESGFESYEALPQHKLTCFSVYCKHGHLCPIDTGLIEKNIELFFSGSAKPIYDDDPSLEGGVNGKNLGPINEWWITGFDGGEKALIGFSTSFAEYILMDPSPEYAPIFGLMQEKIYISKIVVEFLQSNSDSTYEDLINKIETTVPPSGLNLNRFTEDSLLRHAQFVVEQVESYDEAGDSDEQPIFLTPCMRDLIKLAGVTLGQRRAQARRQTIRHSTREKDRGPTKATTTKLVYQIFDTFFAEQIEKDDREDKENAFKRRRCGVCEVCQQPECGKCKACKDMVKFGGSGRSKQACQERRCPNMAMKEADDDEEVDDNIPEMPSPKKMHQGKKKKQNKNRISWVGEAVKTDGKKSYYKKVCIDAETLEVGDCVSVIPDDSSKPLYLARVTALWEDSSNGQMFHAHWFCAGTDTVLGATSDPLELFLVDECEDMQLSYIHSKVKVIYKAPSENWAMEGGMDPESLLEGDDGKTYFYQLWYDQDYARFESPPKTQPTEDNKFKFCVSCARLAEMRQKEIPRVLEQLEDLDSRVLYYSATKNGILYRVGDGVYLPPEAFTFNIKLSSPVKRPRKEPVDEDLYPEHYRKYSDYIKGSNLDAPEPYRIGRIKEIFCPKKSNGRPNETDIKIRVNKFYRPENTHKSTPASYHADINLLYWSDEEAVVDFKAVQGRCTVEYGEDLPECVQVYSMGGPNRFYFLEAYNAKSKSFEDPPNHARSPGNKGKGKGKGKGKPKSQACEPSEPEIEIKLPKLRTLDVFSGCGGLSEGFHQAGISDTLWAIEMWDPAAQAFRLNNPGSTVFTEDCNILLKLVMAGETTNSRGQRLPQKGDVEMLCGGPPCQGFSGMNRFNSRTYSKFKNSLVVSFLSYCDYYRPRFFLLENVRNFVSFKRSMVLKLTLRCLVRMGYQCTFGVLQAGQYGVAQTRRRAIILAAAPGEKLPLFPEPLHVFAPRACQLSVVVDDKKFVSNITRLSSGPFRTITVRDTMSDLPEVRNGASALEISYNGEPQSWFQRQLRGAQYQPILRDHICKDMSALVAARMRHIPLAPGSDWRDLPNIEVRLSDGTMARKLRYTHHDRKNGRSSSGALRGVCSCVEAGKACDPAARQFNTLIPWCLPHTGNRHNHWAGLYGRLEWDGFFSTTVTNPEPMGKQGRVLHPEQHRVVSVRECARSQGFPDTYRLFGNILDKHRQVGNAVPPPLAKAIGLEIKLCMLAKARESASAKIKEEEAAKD
Summary of the method: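 Radioactive methylation assay in modified Tris buffer with poly(dI-dC) substrate. Enzyme held 15 min at room temperature, then substrate and [3H]-SAM added. Reaction run 120 min at 37 °C, then moved to 0.5% PEI-pretreated filter plates, washed with water under vacuum and counted. Maximum = enzyme plus substrate; minimum = substrate only.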

[7] = molecular target: Histone-lysine N-methyltransferase, H3 lysine-79 specific (Homo sapiens) (UniProt Q8TEK3); assay: Inhibition of DOT1L (unknown origin) at 100 uM preincubated for 15 mins followed by oligonucleosomes/SAM addition measured after 30 mins by AlphaLISA method relative to control
HL-60 = assay: cells; details: Homo sapiens, HL-60, 120 h
MV4-11 = assay: Cytotoxicity against human MV4-11 cells assessed as inhibition of cell proliferation after 120 hrs by alamar blue assay; assay type: functional, cell-based
Summary of the method: (§1)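 Cells seeded at approximately 2*10^4 per well in 100 µL medium, grown overnight, then exposed for about 120 h to 0–100 µM in DMSO. MCF7 and HCT116 read by MTT: 2 h at 37 °C, crystals dissolved in DMSO, absorbance 490 nm with 630 nm reference. HL60, MV4-11 and DHL4 read by alamarBlue, fluorescence ex 544/em 590 nm. Signals normalized to control wells.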

[8] = molecular target: DNMT3A2/3L complex (Homo sapiens) (UniProt Q9Y6K1+Q9UJW3); assay: Inhibition of DNMT3A/3L (unknown origin) using IDT-01 sequence 1/IDT-01 sequence 2 as substrate at 100 uM preincubated for 15 mins followed by substrate addition measured after 4 hrs by liquid scintillation counting analysis relative to control; assay type: protein-complex assay
Summary of the method: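 Radioactive methylation assay in modified Tris buffer with IDT-01 Sequence 1 and Sequence 2 as substrates. Enzyme preincubated 15 min at room temperature before substrate added. After 4 h at room temperature, stopped with cold SAM, then transferred to FlashPlate and read by liquid scintillation counting.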

SUD4 = assay: Cytotoxicity against human SU-DHL4 cells assessed as inhibition of cell proliferation after 120 hrs by alamar blue assay; assay type: functional, cell-based; summary of the method: as §1
HCT-116 = assay: Cytotoxicity against human HCT116 cells assessed as inhibition of cell proliferation after 120 hrs by MTT assay
MCF7 = assay: cells; details: Homo sapiens, MCF7, 120 h
[9] = molecular target: T1, Histone-lysine N-methyltransferase SETD7; assay: Inhibition of SET7 (unknown origin)
Summary of the method: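 AlphaLISA: purified SET7 in modified Tris buffer 15 min at room temperature, compounds added in DMSO, then substrate solution added for 60 min. Acceptor and donor beads incubated 60 min at room temperature in the dark, then Alpha-mode read. Inhibition % = (Max−Signal)/(Max−Min)×100; low control received assay buffer instead of enzyme.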

| SMILES | IC50 [1] [µM] | inhibition [2] [%] | inhibition [3] [%] | inhibition [4] [%] | inhibition [5] [%] | inhibition [6] [%] | inhibition [7] [%] | IC50 (HL-60) [µM] | inhibition (MV4-11) | inhibition [8] [%] | inhibition (SUD4) | inhibition (HCT-116) | IC50 (MCF7) [µM] | IC50 [9] [µM] |
| --- | --- | --- | --- | --- | --- | --- | --- | --- | --- | --- | --- | --- | --- | --- |
| COC(=O)c1c(N)sc(C(=O)Nc2cccc([N+](=O)[O-])c2)c1C | 4.88 | 29.9 | 25.1 | 45.5 | 19.6 | 9.82 |  |  |  |  |  |  |  |  |
| O=C(Nc1cccc([N+](=O)[O-])c1)c1ccc2c(c1)OCO2 | 61.7 |  |  |  |  |  |  |  |  |  |  |  |  |  |
| CCOC(=O)c1c(N)sc(C(=O)Nc2cccc([N+](=O)[O-])c2)c1C | 4.59 | -0.71 | 27.2 | 40.9 | 19.6 | 16.1 | -5.42 | 16.4 | Dose-dependent effect | -4.25 | inactive | inactive | 10.9 |  |
| CN1CCC(=C2c3ccccc3C=Cc3ccccc32)CC1 [CYPROHEPTADINE] |  |  |  |  |  |  |  |  |  |  |  |  |  | 20 |

Reference: ChEMBL document CHEMBL3621043, “Discovery and Optimization of Novel, Selective Histone Methyltransferase SET7 Inhibitors by Pharmacophore- and Docking-Based Virtual Screening” (J Med Chem, 2015)
